Laboratory results as given in ChEMBL document CHEMBL1154791, “Constituents of Polyalthia longifolia var. pendula” (J Nat Prod, 2009).
pIC50: −log10 of the molar value.

Experiments:
[1] = tested on: MCF7; experiment: Cytotoxicity against human MCF7 cells after 72 hrs by MTT assay; assay type: functional, cell-based; conditions: for IC50: mcf7
Procedure, shortened: (§1)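 Cells grown in RPMI1640 with 10% FBS, penicillin and streptomycin; log-phase cells seeded per well (MCF-7 1.0 × 10^4; A549 4.5 × 10^3). After 24 h, exposed to various concentrations for 72 h.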

[2] = tested on: A549; experiment: Cytotoxicity against human A549 cells after 72 hrs by MTT assay; assay type: functional, cell-based; conditions: for IC50: a549; procedure, shortened: as §1

| Structure (SMILES) | pIC50 ([1]; Homo sapiens, MCF7, 72 h, read-out: IC50) | pIC50 ([2]; Homo sapiens, A549, 72 h, read-out: IC50) | IC50 [1] | IC50 [2] |
| --- | --- | --- | --- | --- |
| CC1=CCC[C@@H]2[C@@](C)(CC/C(C=O)=C\C(=O)O)[C@H](C)CC[C@@]12C | 5.43 | 5.51 |  |  |
| CC1=CC(=O)C[C@@H]2[C@@](C)(CC/C(C)=C\C(=O)O)[C@H](C)CC[C@@]12C |  |  | Not Active | Not Active |
| CC1=CCC[C@@H]2[C@@](C)(CC/C(=C\C(=O)O)CO)[C@H](C)C[C@H](O)[C@@]12C |  |  | Not Active | Not Active |
| C=C1CCC[C@@H]2[C@@](C)(CC/C(=C\C(=O)O)CO)[C@H](C)C[C@H](O)[C@@]12C |  |  | Not Active | Not Active |
| COc1cc2c(cc1OC)[C@@H]1Cc3ccc(O)c(O)c3C(=O)N1CC2 |  |  | Not Active | Not Active |
| COc1cc2c(cc1OC)[C@@H]1Cc3cc(O)cc(OC)c3C(=O)N1CC2 |  |  | Not Active | Not Active |
| C[C@@H]1CC[C@]2(C)[C@H](CCC[C@]23CO3)[C@@]1(C)CC/C(=C\C(=O)O)CO |  |  | Not Active | Not Active |
| COc1cc2c(cc1OC)[C@@H]1Cc3ccc(O)c(OC)c3C(=O)N1CC2 |  |  | Not Active | Not Active |
| COc1cc2c(cc1O)[C@@H]1Cc3cc(O)c(OC)cc3C(=O)N1CC2 |  |  | Not Active | Not Active |
| COc1cc2c(cc1OC)[C@@H]1Cc3cc(O)c(OC)c(OC)c3C(=O)N1CC2 |  |  | Not Active | Not Active |
| COc1cc2c(cc1O)[C@@H]1Cc3cc(OC)c(O)c(OC)c3C(=O)N1CC2 |  |  | Not Active | Not Active |
| CCCCC/C=C\C/C=C\CCCCCCCC(=O)OCC(O)CO (stereo not given) |  |  | Not Active | Not Active |
| COc1cc2c(cc1OC)[C@@H]1Cc3ccc(OC)c(OC)c3C(=O)N1CC2 |  |  | Not Active | Not Active |
| COc1c(O)cc2c(c1OC)-c1nccc(C)c1C2=O [DARIENINE] |  |  | Not Active | Not Active |
| COc1cc(/C=C/C(=O)NCCc2ccc(O)c(O)c2)ccc1O [N-TRANS-FERULOYLDOPAMINE] |  |  | Not Active | Not Active |
